Ki data for 25 molecules are collected here from ChEMBL document CHEMBL1145556, “Development of potent and selective phosphinic peptide inhibitors of angiotensin-converting enzyme 2” (J Med Chem, 2008).

The target of test [1] is Angiotensin-converting enzyme 2 (Homo sapiens, UniProt Q9BYF1). Description: Inhibition of ACE2. In a few lines:
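Recombinant ACE2 (0.3 nM final) preincubated with inhibitor for 45 min, then Mca-APK(Dnp) substrate (35 µM final) added. Run at 25 °C in 50 mM Hepes pH 6.8, 1 M NaCl, 10 µM ZnCl2. Fluorescence rise followed continuously (ex 320, em 405 nm) at under 10% substrate use. Triplicates at five inhibitor concentrations giving 20–80% inhibition; Ki by the Horovitz–Levitzki method.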

For test [2], the target named is T1, Carboxypeptidase A1 (Bos taurus, UniProt P00730).
T1 sequence (P00730 whole entry): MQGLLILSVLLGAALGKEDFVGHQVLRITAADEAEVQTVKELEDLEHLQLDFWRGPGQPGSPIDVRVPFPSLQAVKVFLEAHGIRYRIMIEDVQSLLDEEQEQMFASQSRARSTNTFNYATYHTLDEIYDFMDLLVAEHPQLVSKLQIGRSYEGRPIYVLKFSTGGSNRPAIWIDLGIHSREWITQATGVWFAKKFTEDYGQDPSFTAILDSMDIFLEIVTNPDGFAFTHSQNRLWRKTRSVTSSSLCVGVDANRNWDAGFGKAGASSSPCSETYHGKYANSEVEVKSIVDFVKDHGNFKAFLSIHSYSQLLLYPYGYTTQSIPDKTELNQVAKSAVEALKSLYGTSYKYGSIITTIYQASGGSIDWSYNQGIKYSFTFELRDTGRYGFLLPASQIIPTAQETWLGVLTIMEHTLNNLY
Kind of test: Inhibition of bovine carboxypeptidase A. In a few lines: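 Bovine pancreatic carboxypeptidase A (0.5 nM) mixed with inhibitor in 50 mM Tris-HCl, 1 M NaCl, pH 7.5. Reaction started by adding furylacryloyl-Phe-Phe (50 µM).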

Test [3] is described as follows: Inhibition of ACE. In a few lines: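 Somatic ACE (0.5 nM) with Mca-Ala-Ser-Asp-Lys-Dpa-OH substrate (15 µM). Otherwise as for ACE2: 45 min enzyme–inhibitor preincubation, 25 °C, 50 mM Hepes pH 6.8, 1 M NaCl, 10 µM ZnCl2. Continuous fluorescence read-out (ex 320, em 405 nm) of initial rates. Triplicates at five concentrations spanning 20–80% inhibition; Ki by the Horovitz–Levitzki method.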

A value given as a limit tells only on which side of the number the result lay.

As a reminder, the Ki is the dissociation constant of the complex between target and ligand, obtained from inhibition or displacement. Lower therefore signals a stronger hold on the target.

Angiotensin-converting enzyme 2, sequence (Q9BYF1 whole entry): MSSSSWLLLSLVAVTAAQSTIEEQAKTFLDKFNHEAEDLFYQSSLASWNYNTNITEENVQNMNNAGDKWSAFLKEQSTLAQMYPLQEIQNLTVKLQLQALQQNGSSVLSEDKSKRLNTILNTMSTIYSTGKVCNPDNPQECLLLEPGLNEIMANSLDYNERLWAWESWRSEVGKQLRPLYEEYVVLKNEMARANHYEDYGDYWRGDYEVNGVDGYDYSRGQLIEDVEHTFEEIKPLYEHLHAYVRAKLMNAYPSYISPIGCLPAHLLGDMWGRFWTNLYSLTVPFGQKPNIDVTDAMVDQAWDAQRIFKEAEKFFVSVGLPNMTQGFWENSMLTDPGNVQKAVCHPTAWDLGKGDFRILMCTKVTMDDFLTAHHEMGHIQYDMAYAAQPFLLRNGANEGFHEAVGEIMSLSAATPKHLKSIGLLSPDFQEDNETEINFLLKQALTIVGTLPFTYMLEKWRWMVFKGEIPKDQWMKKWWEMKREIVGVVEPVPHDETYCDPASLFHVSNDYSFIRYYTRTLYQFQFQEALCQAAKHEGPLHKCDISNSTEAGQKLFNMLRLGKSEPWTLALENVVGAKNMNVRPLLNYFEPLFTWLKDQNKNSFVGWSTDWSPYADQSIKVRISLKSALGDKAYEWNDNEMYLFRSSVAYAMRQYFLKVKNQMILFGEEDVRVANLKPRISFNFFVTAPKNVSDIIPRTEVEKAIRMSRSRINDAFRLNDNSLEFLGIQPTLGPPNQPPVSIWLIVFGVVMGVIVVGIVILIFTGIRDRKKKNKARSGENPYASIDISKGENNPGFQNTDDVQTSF

`O=C(N[C@H](Cc1ccccc1)P(=O)(O)C[C@@H](Cc1ccccc1)C(=O)O)OCc1ccccc1` displayed a Ki in test [1] of more than 10000 nM.

In the case of `C[C@@H](NC(=O)OCc1ccccc1)P(=O)(O)C[C@@H](Cc1ccccc1)C(=O)O`, the Ki in test [1] is more than 10000 nM.

Molecule `CC(=O)N[C@@H](Cc1ccccc1)C(=O)N1CCC[C@@H]1P(=O)(O)C[C@@H](Cc1ccccc1)C(=O)O` registered a Ki in test [1] of 5.2 nM.

As to `O=C(O)[C@H](Cc1ccccc1)CP(=O)(O)[C@H]1CCCN1C(=O)OCc1ccccc1`, in test [1], the affinity, expressed as Ki, was 300 nM.

The molecule `O=C(O)[C@H](Cc1ccccc1)CP(=O)(O)[C@H]1CCCN1` showed a Ki in test [1] of more than 10000 nM.

On to `CC(=O)N[C@@H](CC(C)C)C(=O)N1CCC[C@@H]1P(=O)(O)CC(Cc1cc(-c2ccccc2)no1)C(=O)O` (stereo partly specified), for which the Ki is 35 nM in test [2], more than 10000 nM in test [3] and 1.25 nM in test [1].

`CC(=O)N[C@@H](CCC(=O)O)C(=O)N1CCC[C@@H]1P(=O)(O)C[C@@H](Cc1ccccc1)C(=O)O` displayed a Ki in test [1] of 7 nM.

In turn, `CC(C)C[C@@H](NC(=O)OCc1ccccc1)P(=O)(O)C[C@@H](Cc1ccccc1)C(=O)O` came in with a Ki in test [1] of 8000 nM.

`CC(C)C[C@@H](N)P(=O)(O)C[C@@H](Cc1ccccc1)C(=O)O`: in test [1], the Ki is more than 10000 nM.

On to `C[C@@H](N)P(=O)(O)C[C@@H](Cc1ccccc1)C(=O)O`, for which the Ki in test [1] is more than 10000 nM.

Turning to `CC(=O)N[C@@H](Cc1c[nH]cn1)C(=O)N[C@H](CC(C)C)P(=O)(O)CC(Cc1cc(-c2ccccc2)no1)C(=O)O` (stereo partly specified), the Ki is more than 10000 nM in test [2] and 220 nM in test [1].

Take `CC(=O)N[C@@H](Cc1c[nH]cn1)C(=O)N[C@H](CC(C)C)P(=O)(O)C[C@@H](Cc1ccccc1)C(=O)O`: the Ki in test [2] was determined as 175 nM; in test [1], 800 nM.

Turning to `CC(=O)N[C@@H](CC(C)C)C(=O)N[C@H](Cc1ccccc1)P(=O)(O)C[C@@H](Cc1ccccc1)C(=O)O`, the Ki was found to be 0.3 nM in test [2] and 920 nM in test [1].

For the molecule `CC(=O)N[C@@H](Cc1c[nH]cn1)C(=O)N1CCC[C@@H]1P(=O)(O)CC(Cc1cc(-c2ccccc2)no1)C(=O)O` (stereo partly specified), the Ki was 1050 nM in test [2], more than 10000 nM in test [3] and 0.4 nM in test [1].

`C[C@H](CP(=O)(O)[C@H]1CCCN1C(=O)OCc1ccccc1)C(=O)O` displayed a Ki in test [1] of 3000 nM.

In turn, `CC(=O)N[C@@H](C)C(=O)N1CCC[C@@H]1P(=O)(O)C[C@@H](Cc1ccccc1)C(=O)O` gave a Ki in test [1] of 7.5 nM.

Consider `CC(=O)N[C@@H](Cc1ccc(O)cc1)C(=O)N1CCC[C@@H]1P(=O)(O)C[C@@H](Cc1ccccc1)C(=O)O`, for which, in test [1], the Ki is 5.2 nM.

On to `CC(=O)N[C@H](C(=O)N1CCC[C@@H]1P(=O)(O)C[C@@H](Cc1ccccc1)C(=O)O)C(C)C`, for which the Ki in test [1] amounted to 6.6 nM.

`CC(C)C[C@H](CP(=O)(O)[C@H]1CCCN1C(=O)OCc1ccccc1)C(=O)O` displayed a Ki in test [1] of 300 nM.

Regarding `CC(=O)N[C@@H](CCCCN)C(=O)N1CCC[C@@H]1P(=O)(O)C[C@@H](Cc1ccccc1)C(=O)O`, in test [1], the Ki is 6.5 nM.

Molecule `N[C@H](Cc1ccccc1)P(=O)(O)C[C@@H](Cc1ccccc1)C(=O)O` had a Ki in test [1] of more than 10000 nM.

Turning to `CC(=O)N[C@@H](CC(C)C)C(=O)N1CCC[C@@H]1P(=O)(O)C[C@@H](Cc1ccccc1)C(=O)O` (stereo in doubt), the Ki in test [2] was 0.5 nM; in test [3], more than 10000 nM; in test [1] it was 0.13 nM.

As to `CC(=O)N[C@@H](Cc1c[nH]cn1)C(=O)N1CCC[C@@H]1P(=O)(O)C[C@@H](Cc1ccccc1)C(=O)O` (stereo in doubt), the Ki in test [2] is 60 nM; in test [3] it was more than 10000 nM; in test [1], 0.7 nM.

Molecule `CC(=O)N[C@@H](CC(C)C)C(=O)N1CCC[C@@H]1P(=O)(O)C[C@@H](Cc1ccccc1)C(=O)O` (stereo in doubt; 28) showed an inhibitory constant (Ki) in test [1] of 0.35 nM.

For `CC(=O)N[C@@H](Cc1c[nH]cn1)C(=O)N1CCC[C@@H]1P(=O)(O)C[C@@H](Cc1ccccc1)C(=O)O` (stereo in doubt; 34), in test [1], the affinity, expressed as Ki, was 2.1 nM.
